Article PMC4929832 (Nature, 2016)
pIC50: −log10 of the molar value.

How the values were obtained:
[1] = target: LOK (Homo sapiens, UniProt O94804); experiment: kinase panel; assay type: biochemical
[2] = target: SRMS (Homo sapiens, UniProt Q9H3Y6); experiment: kinase panel; assay type: biochemical
[3] = target: AURORA-A (Homo sapiens, UniProt O14965); experiment: kinase panel; assay type: biochemical
[4] = target: GRK7 (Homo sapiens, UniProt Q8WTQ7); experiment: kinase panel; assay type: biochemical
[5] = target: IRAK4 (Homo sapiens, UniProt Q9NWZ3); experiment: kinase panel; assay type: biochemical
[6] = target: MEK1 (Homo sapiens, UniProt Q02750); experiment: kinase panel; assay type: biochemical
[7] = target: CAMK2A (Homo sapiens, UniProt Q9UQM7); experiment: kinase panel; assay type: biochemical
[8] = target: PRKD1 (Homo sapiens, UniProt Q15139); experiment: kinase panel; assay type: biochemical
[9] = target: PAK5 (Homo sapiens, UniProt Q9P286); experiment: kinase panel; assay type: biochemical
[10] = target: CHEK2 (Homo sapiens, UniProt O96017); experiment: kinase panel; assay type: biochemical
[11] = target: CHEK1 (Homo sapiens, UniProt O14757); experiment: kinase panel; assay type: biochemical
[12] = Mouse pharmacokinetic studies; assay type: in vivo; details: 20 mg/kg
[13] = target: DYRK1B (Homo sapiens, UniProt Q9Y463); experiment: kinase panel; assay type: biochemical
[14] = target: MSK1 (Homo sapiens, UniProt O75582); experiment: kinase panel; assay type: biochemical
[15] = target: P38-BETA (Homo sapiens, UniProt Q15759); experiment: kinase panel; assay type: biochemical
[16] = target: CDK4-CYCLIND (Homo sapiens, UniProt P11802); experiment: kinase panel; assay type: biochemical
Sequence of CDK4-CYCLIND (P11802 whole entry): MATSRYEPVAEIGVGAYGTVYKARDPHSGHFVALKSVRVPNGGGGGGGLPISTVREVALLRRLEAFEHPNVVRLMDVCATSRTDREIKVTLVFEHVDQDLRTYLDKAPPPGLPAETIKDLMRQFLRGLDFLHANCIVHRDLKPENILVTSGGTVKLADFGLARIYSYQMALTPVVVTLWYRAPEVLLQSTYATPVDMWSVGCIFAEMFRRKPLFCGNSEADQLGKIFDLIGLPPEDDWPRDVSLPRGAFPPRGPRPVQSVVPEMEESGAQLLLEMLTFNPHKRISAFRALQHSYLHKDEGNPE
Sequence of CDK4-CYCLIND (P24385 whole entry partner): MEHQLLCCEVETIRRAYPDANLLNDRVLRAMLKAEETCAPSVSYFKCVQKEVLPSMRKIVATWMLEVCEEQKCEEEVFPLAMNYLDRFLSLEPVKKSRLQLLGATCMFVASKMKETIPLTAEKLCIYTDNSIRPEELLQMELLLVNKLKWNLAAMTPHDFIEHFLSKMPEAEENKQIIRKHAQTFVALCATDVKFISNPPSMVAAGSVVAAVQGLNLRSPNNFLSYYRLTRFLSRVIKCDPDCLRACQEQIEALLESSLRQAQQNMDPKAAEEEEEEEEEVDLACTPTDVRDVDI

[17] = target: HIPK3 (Homo sapiens, UniProt Q9H422); experiment: kinase panel; assay type: biochemical
[18] = target: PAK4 (Homo sapiens, UniProt O96013); experiment: kinase panel; assay type: biochemical
[19] = target: CDK2-CYCLINA (Homo sapiens, UniProt P24941); experiment: kinase panel; assay type: biochemical
[20] = target: KIT (Homo sapiens, UniProt P10721); experiment: kinase panel; assay type: biochemical
[21] = target: TRKC (Homo sapiens, UniProt Q16288); experiment: kinase panel; assay type: biochemical
[22] = target: CAMK2B (Homo sapiens, UniProt Q13554); experiment: kinase panel; assay type: biochemical
Sequence of CAMK2B (Q13554 whole entry): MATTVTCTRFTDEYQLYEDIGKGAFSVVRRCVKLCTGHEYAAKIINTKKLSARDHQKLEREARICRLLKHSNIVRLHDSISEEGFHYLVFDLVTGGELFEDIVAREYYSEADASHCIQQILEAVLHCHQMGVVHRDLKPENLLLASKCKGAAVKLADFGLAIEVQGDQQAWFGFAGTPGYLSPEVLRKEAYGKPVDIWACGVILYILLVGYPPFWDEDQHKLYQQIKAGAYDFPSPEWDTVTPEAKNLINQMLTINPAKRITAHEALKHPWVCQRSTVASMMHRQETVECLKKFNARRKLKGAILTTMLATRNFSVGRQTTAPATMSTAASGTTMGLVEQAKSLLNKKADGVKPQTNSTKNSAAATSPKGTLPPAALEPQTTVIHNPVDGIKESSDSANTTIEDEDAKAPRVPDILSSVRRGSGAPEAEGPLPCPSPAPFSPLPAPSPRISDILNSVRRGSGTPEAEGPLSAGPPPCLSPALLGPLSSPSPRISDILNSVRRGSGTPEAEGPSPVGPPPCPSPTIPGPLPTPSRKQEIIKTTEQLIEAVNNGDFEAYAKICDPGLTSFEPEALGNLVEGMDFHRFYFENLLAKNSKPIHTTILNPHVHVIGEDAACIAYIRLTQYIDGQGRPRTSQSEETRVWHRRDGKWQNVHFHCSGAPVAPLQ

[23] = target: PLK1 (Homo sapiens, UniProt P53350); experiment: kinase panel; assay type: biochemical
[24] = target: Phosphodiesterase 3 (Homo sapiens, UniProt Q14432); experiment: Phosphodiesterase 3 assay; assay type: biochemical
Sequence of Phosphodiesterase 3 (Q14432 whole entry): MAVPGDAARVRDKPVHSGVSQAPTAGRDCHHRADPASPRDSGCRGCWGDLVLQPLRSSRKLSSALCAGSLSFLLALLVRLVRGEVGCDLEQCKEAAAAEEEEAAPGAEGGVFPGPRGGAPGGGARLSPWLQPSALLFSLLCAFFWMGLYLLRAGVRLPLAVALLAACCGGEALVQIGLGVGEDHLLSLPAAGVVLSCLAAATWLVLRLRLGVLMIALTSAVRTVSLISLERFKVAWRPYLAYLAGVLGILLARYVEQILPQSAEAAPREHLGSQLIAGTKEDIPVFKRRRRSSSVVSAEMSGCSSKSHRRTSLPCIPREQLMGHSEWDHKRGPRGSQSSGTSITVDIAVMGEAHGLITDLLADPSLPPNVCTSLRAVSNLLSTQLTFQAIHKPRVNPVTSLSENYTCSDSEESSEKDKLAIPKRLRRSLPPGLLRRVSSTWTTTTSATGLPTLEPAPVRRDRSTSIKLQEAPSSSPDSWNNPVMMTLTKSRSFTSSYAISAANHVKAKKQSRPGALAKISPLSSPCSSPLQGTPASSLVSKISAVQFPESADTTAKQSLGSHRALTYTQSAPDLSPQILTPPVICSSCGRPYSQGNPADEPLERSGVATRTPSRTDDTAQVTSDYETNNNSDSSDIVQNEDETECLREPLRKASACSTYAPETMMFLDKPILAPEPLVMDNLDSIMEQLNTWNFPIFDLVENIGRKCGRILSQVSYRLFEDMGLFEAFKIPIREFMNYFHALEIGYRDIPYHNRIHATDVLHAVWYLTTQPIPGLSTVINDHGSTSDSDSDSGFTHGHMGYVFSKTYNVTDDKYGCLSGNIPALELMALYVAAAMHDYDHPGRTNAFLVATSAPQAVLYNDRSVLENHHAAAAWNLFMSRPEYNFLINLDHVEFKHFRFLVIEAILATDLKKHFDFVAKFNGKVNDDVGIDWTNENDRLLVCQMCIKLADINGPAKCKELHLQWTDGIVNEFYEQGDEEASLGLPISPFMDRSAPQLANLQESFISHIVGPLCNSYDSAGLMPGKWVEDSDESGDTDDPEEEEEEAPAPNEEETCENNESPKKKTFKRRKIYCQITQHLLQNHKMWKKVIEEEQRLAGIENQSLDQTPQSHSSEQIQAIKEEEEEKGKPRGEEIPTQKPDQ

[25] = target: MAPKAPK2 (Homo sapiens, UniProt P49137); experiment: kinase panel; assay type: biochemical
[26] = target: JAK3 (Homo sapiens, UniProt P52333); experiment: kinase panel; assay type: biochemical
Sequence of JAK3 (P52333 whole entry): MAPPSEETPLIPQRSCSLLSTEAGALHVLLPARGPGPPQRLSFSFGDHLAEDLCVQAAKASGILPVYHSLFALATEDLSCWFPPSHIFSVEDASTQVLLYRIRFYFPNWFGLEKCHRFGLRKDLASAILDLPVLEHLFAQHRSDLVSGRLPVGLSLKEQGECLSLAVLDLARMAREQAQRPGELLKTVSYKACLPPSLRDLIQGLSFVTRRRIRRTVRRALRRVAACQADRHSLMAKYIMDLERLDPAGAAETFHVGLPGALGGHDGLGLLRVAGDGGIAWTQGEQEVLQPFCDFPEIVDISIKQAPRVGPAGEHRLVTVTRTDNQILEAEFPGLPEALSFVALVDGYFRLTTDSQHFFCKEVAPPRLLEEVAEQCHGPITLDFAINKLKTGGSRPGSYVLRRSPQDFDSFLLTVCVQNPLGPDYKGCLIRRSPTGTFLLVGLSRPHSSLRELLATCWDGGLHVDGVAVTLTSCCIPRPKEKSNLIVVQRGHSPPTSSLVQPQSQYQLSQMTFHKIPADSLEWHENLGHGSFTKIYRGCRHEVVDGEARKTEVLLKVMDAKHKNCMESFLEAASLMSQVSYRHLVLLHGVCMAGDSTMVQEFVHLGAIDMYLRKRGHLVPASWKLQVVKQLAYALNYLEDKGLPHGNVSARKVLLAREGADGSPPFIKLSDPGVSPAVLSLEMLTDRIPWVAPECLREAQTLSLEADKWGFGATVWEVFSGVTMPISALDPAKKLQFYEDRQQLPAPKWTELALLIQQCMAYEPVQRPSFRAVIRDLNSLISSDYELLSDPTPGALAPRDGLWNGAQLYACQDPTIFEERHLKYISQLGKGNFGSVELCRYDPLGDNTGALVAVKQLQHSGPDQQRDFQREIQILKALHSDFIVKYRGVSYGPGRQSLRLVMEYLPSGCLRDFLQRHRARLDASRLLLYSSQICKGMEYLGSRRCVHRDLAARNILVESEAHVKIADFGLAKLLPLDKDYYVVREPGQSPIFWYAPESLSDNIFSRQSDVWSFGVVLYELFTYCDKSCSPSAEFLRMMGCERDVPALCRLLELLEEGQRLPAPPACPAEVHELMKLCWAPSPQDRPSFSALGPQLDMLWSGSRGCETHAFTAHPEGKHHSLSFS

[27] = target: MSK2 (Homo sapiens, UniProt O75676); experiment: kinase panel; assay type: biochemical
[28] = target: CDK5-P25 (Homo sapiens, UniProt Q00535); experiment: kinase panel; assay type: biochemical
[29] = target: STK16 (Homo sapiens, UniProt O75716); experiment: kinase panel; assay type: biochemical
[30] = target: PHK-GAMMA1 (Homo sapiens, UniProt Q16816); experiment: kinase panel; assay type: biochemical
[31] = target: MRCK-BETA (Homo sapiens, UniProt Q9Y5S2); experiment: kinase panel; assay type: biochemical
[32] = tested on: exon19del/T790M EGFR mutant lung tumors (genetically engineered mice); experiment: Mouse efficacy study, tumor volume by MRI; assay type: in vivo; details: EAI045 60 mg/kg with cetuximab 1 mg I.P. every other day
Method in brief: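 Transgenic lung tumors were induced at 6 weeks of age: exon19del/T790M mice by doxycycline diet, L858R/T790M/C797S mice by intranasal Ad-Cre. The test compound in 10% NMP/90% PEG-300 was given at 60 mg/kg daily by oral gavage. […] MRI ran at baseline and every 2 weeks, and tumor volume was quantified in 3D at 4 weeks. Cohorts were non-blinded and not randomized.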

[33] = target: MAPK3 (Homo sapiens, UniProt P27361); experiment: kinase panel; assay type: biochemical
[34] = target: MARK4 (Homo sapiens, UniProt Q96L34); experiment: kinase panel; assay type: biochemical
[35] = target: NEK1 (Homo sapiens, UniProt Q96PY6); experiment: kinase panel; assay type: biochemical
[36] = target: LTK (Homo sapiens, UniProt P29376); experiment: kinase panel; assay type: biochemical
[37] = target: LATS2 (Homo sapiens, UniProt Q9NRM7); experiment: kinase panel; assay type: biochemical
[38] = target: PIM2 (Homo sapiens, UniProt Q9P1W9); experiment: kinase panel; assay type: biochemical
[39] = target: FGFR3 (Homo sapiens, UniProt P22607); experiment: kinase panel; assay type: biochemical
[40] = target: NDR2 (Homo sapiens, UniProt Q9Y2H1); experiment: kinase panel; assay type: biochemical
[41] = target: SPHK1 (Homo sapiens, UniProt Q9NYA1); experiment: kinase panel; assay type: biochemical

Sequence of AURORA-A (O14965 whole entry): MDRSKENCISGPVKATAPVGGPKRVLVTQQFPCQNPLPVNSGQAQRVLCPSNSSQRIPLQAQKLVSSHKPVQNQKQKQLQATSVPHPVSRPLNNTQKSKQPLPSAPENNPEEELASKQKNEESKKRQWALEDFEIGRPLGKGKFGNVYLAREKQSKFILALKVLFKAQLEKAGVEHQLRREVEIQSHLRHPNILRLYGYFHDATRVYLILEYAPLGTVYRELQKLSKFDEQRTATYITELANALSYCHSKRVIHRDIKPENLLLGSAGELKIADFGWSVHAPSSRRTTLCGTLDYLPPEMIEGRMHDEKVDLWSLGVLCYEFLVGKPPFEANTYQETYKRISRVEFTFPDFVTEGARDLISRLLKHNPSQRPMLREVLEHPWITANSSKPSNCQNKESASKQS
Sequence of LOK (O94804 whole entry): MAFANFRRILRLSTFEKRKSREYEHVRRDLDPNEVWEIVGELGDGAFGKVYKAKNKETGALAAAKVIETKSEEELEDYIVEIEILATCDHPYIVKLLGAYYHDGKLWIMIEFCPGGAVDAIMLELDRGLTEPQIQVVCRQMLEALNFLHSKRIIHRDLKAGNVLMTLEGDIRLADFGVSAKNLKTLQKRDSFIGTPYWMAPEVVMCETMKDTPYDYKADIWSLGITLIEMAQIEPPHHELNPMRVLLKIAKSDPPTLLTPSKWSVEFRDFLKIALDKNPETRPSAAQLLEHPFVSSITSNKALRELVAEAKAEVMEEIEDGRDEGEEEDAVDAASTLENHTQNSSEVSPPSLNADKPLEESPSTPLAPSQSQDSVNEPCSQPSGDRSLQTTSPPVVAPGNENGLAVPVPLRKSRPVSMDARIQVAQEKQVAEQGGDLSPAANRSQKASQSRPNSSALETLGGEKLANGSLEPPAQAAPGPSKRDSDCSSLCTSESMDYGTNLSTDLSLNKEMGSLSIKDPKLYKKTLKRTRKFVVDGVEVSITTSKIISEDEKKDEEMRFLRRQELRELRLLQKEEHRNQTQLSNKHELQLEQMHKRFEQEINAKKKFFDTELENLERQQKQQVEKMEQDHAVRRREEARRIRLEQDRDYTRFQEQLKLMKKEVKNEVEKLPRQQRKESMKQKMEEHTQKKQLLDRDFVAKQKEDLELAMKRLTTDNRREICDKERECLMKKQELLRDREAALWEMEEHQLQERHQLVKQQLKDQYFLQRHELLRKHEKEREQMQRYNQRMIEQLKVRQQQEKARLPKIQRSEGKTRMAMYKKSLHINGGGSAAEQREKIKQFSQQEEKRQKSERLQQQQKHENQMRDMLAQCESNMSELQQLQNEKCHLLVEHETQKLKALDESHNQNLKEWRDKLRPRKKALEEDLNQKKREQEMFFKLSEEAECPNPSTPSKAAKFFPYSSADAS

## O=C(Nc1nccs1)C(c1cc(F)ccc1O)N1Cc2ccccc2C1=O (stereo not drawn) [EAI045, 2-(5-fluoro-2-hydroxyphenyl)-2-(1-oxo-2,3-dihydro-1H-isoindol-2-yl)-N-(1,3-thiazol-2-yl)acetamide]
[1]
  inhibition at 1 µM: 1%
[2]
  inhibition at 1 µM: 0%
[3]
  inhibition at 1 µM: 0%
[4]
  inhibition at 1 µM: 0%
[5]
  inhibition at 1 µM: 0%
[6]
  inhibition at 1 µM: 0%
[7]
  inhibition at 1 µM: 2%
[8]
  inhibition at 1 µM: 0%
[9]
  inhibition at 1 µM: 0%
[10]
  inhibition at 1 µM: 0%
[11]
  inhibition at 1 µM: 0%
[12]
  maximal plasma concentration: 0.57 µM
[12]; plasma, oral
  half-life: 2.15 h
[13]
  inhibition at 1 µM: 2%
[14]
  inhibition at 1 µM: 0%
[15]
  inhibition at 1 µM: 0%
[16]
  inhibition at 1 µM: 0%
[17]
  inhibition at 1 µM: 0%
[18]
  inhibition at 1 µM: 0%
[19]
  inhibition at 1 µM: 1%
[20]
  inhibition at 1 µM: 0%
[21]
  inhibition at 1 µM: 4%
[22]
  inhibition at 1 µM: 0%
[23]
  inhibition at 1 µM: 7%
[24]
  pIC50: < 4.52
[25]
  inhibition at 1 µM: 0%
[26]
  inhibition at 1 µM: 0%
[27]
  inhibition at 1 µM: 2%
[28]
  inhibition at 1 µM: 0%
[29]
  inhibition at 1 µM: 0%
[30]
  inhibition at 1 µM: 0%
[31]
  inhibition at 1 µM: 0%
[32]
  tumor response: failed to respond
[33]
  inhibition at 1 µM: 0%
[34]
  inhibition at 1 µM: 0%
[35]
  inhibition at 1 µM: 0%
[36]
  inhibition at 1 µM: 1%
[37]
  inhibition at 1 µM: 2%
[38]
  inhibition at 1 µM: 2%
[39]
  inhibition at 1 µM: 1%
[40]
  inhibition at 1 µM: 0%
[41]
  inhibition at 1 µM: 0%
